Reference: ChEMBL document CHEMBL1155452, “Oncocin (VDKPPYLPRPRPPRRIYNR-NH2): a novel antibacterial peptide optimized against gram-negative human pathogens” (J Med Chem, 2010)

Legend:
[1] = tested on: Escherichia coli; assay: Antibacterial activity against Escherichia coli BL21 AI after 20 hrs by broth microdilution assay; format: functional
Outline: (§1)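 Nutrient-broth overnight cultures diluted in 1% TSB; E. coli BL21AI 7.5 × 10^5 cells/well, M. luteus ATCC 10240 2 × 10^6 cells/well. Peptides serially 2-fold diluted in 1% TSB from 128 to typically 0.5 μg/mL. Incubation at 37 °C; A595 read after 20 ± 2 h. MIC is the lowest concentration with absorbance not above medium only. Triplicate.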

[2] = tested on: Micrococcus luteus; assay: Antibacterial activity against Micrococcus luteus ATCC 10240 after 20 hrs by broth microdilution assay; format: functional; settings: ATCC 10240, 20 h; outline: as §1
[3] = Stability in 25% mouse serum assessed as half life at 75 ug/ml by MALDI-TOF-MS analysis; format: ADME, cell-free
Outline: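 Peptide at 75 μg/mL final in pooled mouse serum (undiluted or 25% v:v aqueous), 37 °C. Triplicate aliquots taken at 0, 30, 60, 120 and 240 min and precipitated with 3% TCA on ice for 10 min. Supernatant neutralized with NaOH and analysed by RP-HPLC on C18 with TFA-containing gradient. Amounts expressed relative to 0 min; metabolites identified by MALDI-TOF-MS.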

MIC [1] [µg/mL] | MIC [2] [µg/mL] | half-life at 75 ug/ml [3] [min] | Substance
64 | 32 | – | H-VDKPPYLPRPHPPRRIYNNR-OH
32 | 64 | < 30 | H-VDKPPYLPRPRPPRRIYNR-OH
16 | 128 | – | H-VDKPPYLPRPRPPRRIYNRN-NH2
